DDE Tn7 FP inh – inhibitors of Tn7 peptide binding to fibrin DD(E), primary screen, biochemical, fluorescence polarization, human fibrin, Tn7 probe; 370,000 tested, 0.13% active; inhibition, % at 8.3 µM; FP displacement of FITC-Tn7 peptide from fibrin DD(E); 0% = median of compound wells per plate;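 active = inhibition above the mean of compounds falling within the control limits plus 3 SD of them, cut at about 14% in these data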;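 also: 0% = plate median of compound wells and 100% = 10 µM Aha-Tn7 peptide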
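Assay system: human fibrin DD(E). Input: DD(E) 2 µM final. Medium: Tris buffer with calcium and detergent, pH 7.8. Compound dosing: single point at 8.3 µM. Timing: 10 min plus 3 h, room temperature. Technique: fluorescence polarization of the labelled Tn7 tracer. Read-out: percent inhibition. Replicates: singlicate testing.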
ADAM10 inh – human ADAM10 inhibitors, primary screen, biochemical, QFRET, HTS; Disintegrin and metalloproteinase domain-containing protein 10 (Homo sapiens), O14672; 370,000 tested, 0.62% active; inhibition, % at 7 µM; AID 720582, 2013; recombinant ADAM10, EDANS/DABCYL FRET peptide cleavage, 3 h;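 active = inhibition above a per-campaign cutoff equal to the mean of compounds falling between control-based bounds plus 3 SD, cut at about 20% in these data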;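 also: 0% = DMSO wells while the 100% control is not disclosed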
Target sequence (O14672 214-748 limits assumed): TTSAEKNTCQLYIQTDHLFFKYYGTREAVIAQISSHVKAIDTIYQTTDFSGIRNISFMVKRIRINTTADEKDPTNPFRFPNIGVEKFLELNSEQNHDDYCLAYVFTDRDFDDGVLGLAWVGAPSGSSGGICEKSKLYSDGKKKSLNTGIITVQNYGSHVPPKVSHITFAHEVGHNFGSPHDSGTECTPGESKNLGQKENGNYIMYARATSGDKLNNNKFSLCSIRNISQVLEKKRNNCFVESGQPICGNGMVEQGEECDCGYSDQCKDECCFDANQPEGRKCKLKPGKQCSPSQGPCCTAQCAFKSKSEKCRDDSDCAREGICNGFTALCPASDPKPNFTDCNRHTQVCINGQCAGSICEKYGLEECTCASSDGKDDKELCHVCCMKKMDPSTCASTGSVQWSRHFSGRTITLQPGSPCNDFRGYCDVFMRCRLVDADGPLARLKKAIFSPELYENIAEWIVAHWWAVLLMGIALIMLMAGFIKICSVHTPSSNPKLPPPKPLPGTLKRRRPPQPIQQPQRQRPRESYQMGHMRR
ADAM17 inh – ADAM17 inhibitors, primary screen, biochemical, QFRET. Disintegrin and metalloproteinase domain-containing protein 17 (Homo sapiens), P78536. recombinant ADAM17, EDANS/DABCYL FRET peptide cleavage. inhibition, % at 6.95 µM. 370,000 tested, 0.83% active;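 active = inhibition above the mean of compounds lying between control limits plus 3 SD, set per campaign, cut at about 8.5% in these data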;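 also: 0% = DMSO-only wells as the low control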
PLCb3 inh – human PLC-beta3 inhibitors, primary screen, biochemical, fluorescence; 1-phosphatidylinositol 4,5-bisphosphate phosphodiesterase beta-3 (Homo sapiens), Q01970; Purified PLC-beta3, fluorogenic substrate; inhibition, % at 12.2 µM; 370,000 tested, 0.18% active; AID 720704, 2013; in the data active = inhibition above about 11%;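 also: 0% = median of compound wells on plate and 100% = full blocker control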
Tn6 DDE FP – inhibitors of Tn6 peptide binding to fibrin DD(E), primary screen, biochemical, fluorescence polarization, human fibrin, Tn6 probe | inhibition, % at 8.3 µM | Fibrin DD(E) TRITC-Tn6 fluorescence polarization displacement | AID 720509, 2013 | 370,000 tested, 0.21% active;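 active = inhibition above a per-campaign cutoff: mean of compounds within control limits plus 3 SD, cut at about 15% in these data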;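 also: 0% = median of all compound wells on the plate and 100% = blocking peptide control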
PLCg1 inh – PLC-gamma1 enzyme inhibitors, primary screen, biochemical, fluorescence, purified enzyme. 1-phosphatidylinositol 4,5-bisphosphate phosphodiesterase gamma-1 (Homo sapiens), P19174. fluorogenic substrate. inhibition, % at 12.2 µM. 370,000 tested, 0.84% active. AID 720700, 2013; in the data active = inhibition above about 9.5%
* hit, by the source's call; i = inactive; + = active, no number. Compounds with a hit are over-represented: about 2.3% of the library has one in this group of screens.

SMILES | DDE Tn7 FP inh | ADAM10 inh | ADAM17 inh | PLCb3 inh | Tn6 DDE FP | PLCg1 inh
Cc1ccc(C(=O)Nc2ccc(Oc3ccc(C(=O)O)c(C(=O)O)c3)cc2)cc1C | -10 | 7 | 1 | 4 | 5 | 11*
Cc1nc2ccc(S(=O)(=O)NCC(=O)N(C)Cc3ccccc3Cl)cc2s1 | 3 | -9 | -4 | -1 | 5 | 1
COc1cc(-n2nnnc2SCC(=O)N2CCN(c3ccc(F)cc3)CC2)c(OC)cc1Cl | 6 | -3 | -4 | 3 | -5 | 0
COc1ccc(OC)c(COC(=O)c2cccc(S(=O)(=O)N3CCCCC3)c2)c1 | -5 | -6 | -21 | -6 | 1 | 4
O=C1CSc2ccc(C(=O)Nc3cccc(S(=O)(=O)Nc4ccc(Br)cc4)c3)cc2N1 | -4 | 48* | 17* | -6 | + | 5
CCOP(=O)(CC(C(C)=O)C(O)c1ccccc1)OCC (centres undefined) | 14* | -16 | -3 | 0 | 0 | 0
Cc1ccc(CSC(Nc2ccc(F)cc2)=C(C#N)C#N)cc1 | -2 | 21* | 6 | 2 | 6 | 5
CC(C)C(=O)Nc1cccc(NC(=O)c2cc3ccccc3o2)c1 | 1 | 8 | 0 | 1 | -1 | 0
C=CCNC(=O)N1CCC(c2nc3ccc(Cl)cc3[nH]2)CC1 | -7 | 4 | 3 | 4 | -4 | 6
CCNc1nc2c(c(=O)[nH]c(=O)n2C)n1CC(C)C | -5 | -2 | 0 | 3 | 5 | 1
O=C(Cn1cc[n+](Cc2ccccc2)c1)c1ccc([N+](=O)[O-])cc1 | -7 | 8 | 0 | 5 | 0 | 11*
CSCC[C@H](NC(=O)c1ccc2ccccc2c1)C(=O)N1CCC2(CC1)NCCc1[nH]cnc12 | -8 | 1 | -1 | 0 | 0 | 1
Cc1cccc(C(=O)N[C@@H]2CC[C@@]34CCCN3C(=O)CCC[C@H]4[C@H]2C)c1 | 1 | -1 | -2 | 0 | -3 | 2
CCCn1c(NC(=O)c2ccccc2)nc(Cc2ccccc2)c1-c1ccc(OC)cc1 | -5 | 1 | 1 | -15 | -3 | -13
CCC(=O)N1CCc2cc(Br)c(S(=O)(=O)NCCCN(CC)Cc3ccccc3)cc21 | 2 | -6 | 3 | 1 | 3 | -2
COc1cc(C(=O)N/N=C/c2ccc(OC(=O)c3cccc(C)c3)cc2)ccc1O | 3 | 15 | 0 | 3 | -16 | 16*
COc1ccccc1NC(=O)COc1ccc(-c2nn(C)c(=O)c3ccccc23)cc1 | 9 | 7 | -4 | -12 | -3 | -1
O=C(CCCC(=O)OCC(=O)c1cccs1)Nc1ccc(F)cc1 | 2 | 8 | -2 | 1 | 8 | 2
COc1ccc(CCNC(=O)Cn2nnc(-c3ccccc3F)n2)cc1OC | -14 | 2 | 4 | 6 | 10 | 9.9*
Cn1nc([N+](=O)[O-])nc1S(C)(=O)=O | -3 | 8 | -1 | 3 | 5 | 47*
C#CC1(NC(=S)Nc2cccc(OC)c2)CCCCC1 | -3 | -5 | 9 | 9 | 4 | 11*
CCOC(=O)[C@]12CCCC=C1N(CCCOC)C(=O)[C@@H]2CC(=O)NCc1cccs1 | 3 | -3 | -2 | 2 | 2 | 0
O=C(O)c1cc(N2N=C(C(F)(F)F)/C(=C/C=C/c3ccco3)C2=O)ccc1Cl | 9 | 4 | 5 | 1 | 6 | 63*
CC(C)(C)OC(=O)Nc1ccc([C@H](NC(=O)OC(C)(C)C)C(=O)OC(C)(C)C)cc1 | -1 | 0 | 0 | 2 | -1 | 0
Cc1cc(NC(=O)c2c(F)cccc2F)n(-c2nc3ccccc3[nH]2)n1 | -10 | 16 | 6 | 0 | -6 | 8
SMILES | DDE Tn7 FP inh | ADAM10 inh | ADAM17 inh | PLCb3 inh | Tn6 DDE FP | PLCg1 inh
Cc1ccc(N(C)c2nc(N)nc(N)c2N=O)cc1 | -8 | -25 | -6 | i | 58* | i
Cc1ccc(-c2cc(C(=O)Nc3ccc(S(=O)(=O)Nc4nccs4)cc3)c3ccccc3n2)c(C)c1 | 6 | 40* | 20* | 4 | -5 | -14
Cc1ccc(CSc2nnc(-c3n[nH]c4c3CCC4)n2N)cc1 | -6 | -8 | 1 | -2 | -2 | 0
CCOC(=O)[C@]12CCCC=C1N(Cc1ccc(OC)cc1)C(=O)[C@@H]2CC(=O)N1CCN(C(=O)C2CC2)CC1 | 3 | -3 | -7 | 1 | 3 | -1
COc1cccc(CNC(=O)[C@H]2CCCN2C(=O)[C@H]2CCCN2)c1 | 5 | -4 | -4 | -1 | 0 | 1
COc1ccc(NC(=O)/C(Cl)=C(/Cl)S(=O)(=O)Cc2ccccc2)cn1 | 0 | 12 | 3 | 7 | -4 | 10*
O=C(CCl)N1c2ccccc2Oc2ccc3ccccc3c21 | 16* | 2 | 0 | -219 | 39* | -155
COc1ccc(NC(=O)NS(=O)(=O)c2ccc(C)cc2)cn1 | 48* | -5 | -1 | -30 | 11 | -24
O=C(O)CCNc1cc(N2CCN(C(=O)c3ccco3)CC2)c2noc3c2c1C(=O)c1ccccc1-3 | -4 | 4 | 1 | -9 | 46* | -1
Cc1cc(C)n2c(SCCC(C)C)nnc2n1 | 15* | -12 | -7 | 1 | 0 | 3
CCN1C(=O)CC(N2CCC(C(=O)N3CCOCC3)CC2)C1=O (centres undefined) | 16* | 4 | -5 | 1 | 7 | 1
Cc1ccc(Sc2ncccc2COC(=O)Nc2c(C)cccc2C)cc1 | 0 | 16 | 7 | 5 | -6 | 7
CC(=O)N1[C@@H](CO)[C@@H](c2ccc(-c3cccc(F)c3)cc2)[C@@H]1CNCC1CCC1 | 6 | 8 | 2 | -2 | 3 | -1
O=C(Nc1cccc(S(=O)(=O)Nc2ccc(Cl)cc2)c1)c1ccc(Cl)nc1 | 1 | 31* | 8 | -4 | -14 | 5
O=C1C(Cl)=C(Nc2ccccc2O)C(=O)N1CCc1ccccc1 | -23 | 33* | 16* | -2 | -41 | -4
Cc1ccc(N=C2SC(C(=O)Nc3ccc(OC(F)(F)F)cc3)C(N)=C2C(=O)Nc2c(C)cc(C)cc2C)cc1 (centres undefined) | -8 | 27* | 14* | -6 | -3 | -5
C[C@@H]1CN([C@@H](C)CO)C(=O)Cc2cc(NC(=O)Nc3ccc(F)cc3)ccc2O[C@@H]1CN(C)Cc1ccc(Cl)c(Cl)c1 | 5 | 34* | 13* | 3 | -4 | 2
CCCCOCCCNC(=O)C[C@H]1C(=O)N(CCCOC)C2=CCCCC[C@]21C(=O)OC | 1 | -2 | 1 | 2 | 2 | -1
